Sampled rows, rich in hits. Any-hit rate of the full collection: about 4.8%.
APP 5UTR inh: APP translation inhibition; SH-SY5Y APP 5'UTR-luciferase reporter, luminescence; inhibition, % at 2 µM; hit rate 0.82% among 190,000; AID 1285;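 active = inhibition above a set limit, derived from the sample mean plus 3 SD, cut at about 45% in these data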
STAT1 act: activators of IFN-gamma induced STAT1 signaling; NIH 3T3 STAT1-luciferase reporter, luminescence; 100% = IFN-gamma alone, no compound; activation (% of control), % at 5.5 µM; hit rate 2.6% among 200,000;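 active = activation above the screen-wide mean activation plus 3 SD, cut at about 130% in these data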
FLuc stim CS: affects firefly luciferase, flagging false hits in luciferase stimulation screens; activation factor at 10 µM; P08659; 200,000 tested, under 10 active; ATPlite luciferase biochemical, luminescence, 10 min; 0 = ATP-free wells, 1 = DMSO control;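 active = luciferase activation factor, scaled between plate controls, of at least 2 with compound at 10 µM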
Target sequence (P08659 whole entry, looked up): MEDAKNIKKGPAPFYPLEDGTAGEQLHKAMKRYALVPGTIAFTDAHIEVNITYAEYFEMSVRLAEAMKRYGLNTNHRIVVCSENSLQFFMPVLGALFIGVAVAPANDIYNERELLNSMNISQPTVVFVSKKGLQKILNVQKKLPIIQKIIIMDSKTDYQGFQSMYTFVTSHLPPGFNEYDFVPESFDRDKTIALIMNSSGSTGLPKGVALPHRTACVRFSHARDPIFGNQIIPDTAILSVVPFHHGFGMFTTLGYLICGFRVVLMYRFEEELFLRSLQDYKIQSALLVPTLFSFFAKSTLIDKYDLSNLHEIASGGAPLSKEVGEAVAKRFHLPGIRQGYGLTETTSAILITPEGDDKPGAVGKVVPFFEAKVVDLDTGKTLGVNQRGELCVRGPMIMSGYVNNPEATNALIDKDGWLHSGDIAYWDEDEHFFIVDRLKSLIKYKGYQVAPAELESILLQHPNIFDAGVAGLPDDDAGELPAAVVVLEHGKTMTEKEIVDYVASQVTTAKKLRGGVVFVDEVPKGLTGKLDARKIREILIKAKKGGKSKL
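Assay system: Luciferase/luciferin detection reagent, cell-free biochemical luciferase assay / Also added: ATP substrate / Schedule: 10 min at ambient temperature / Measured by: luminescence measurement of luciferase light output / Benchmarks: low control with PBS replacing ATP, high control enzyme plus ATP without compound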
NF-kB neuron act: raises NF-kB expression in human neuronal cells; NF-kB reporter expression; stronger effect = higher value; fold change at 12.5 µM; hit rate 1.6% among 190,000; AID 1239; in the data active = fold change above about 3.3
APP 5'UTR act: activates APP 5'UTR luciferase reporter; SH-SY5Y APP 5'UTR luciferase reporter, luminescence; zero percent = DMSO vehicle wells; hit rate 1% among 190,000; activation, % at 2 µM; AID 1276;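 active = activation above a set limit, based on mean plus 3 SD of controls, cut at about 140% in these data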
FLuc inhib CS: counter-screen for luciferase assay inhibitors: firefly luciferase inhibition; P08659; ATPLite firefly luciferase biochemical luminescence, 10 min; inhibition, % at 10 µM; hit rate 1.5% among 200,000;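 active = inhibition above about 50% when tested at 10 µM, limit read from the data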
STAT1 activ conf: confirmation of STAT1 signaling activators; shares compounds with STAT1 act; NIH 3T3 STAT1-luciferase reporter, IFN-gamma potentiation, luminescence; 100% = IFN-gamma EC80 alone, no compound; activation (% of control), % at 5.7 µM; hit rate 97% among 1,200;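 active = activation above a set limit carried over from the earlier primary STAT1 screen, cut at about 140% in these data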
NFkB act: counter-screen for STAT1 activators: NF-kappaB activation; hit rate 43% among 1,200; AID 1306; HEK293T NF-kB luciferase reporter, TNF-alpha stimulated, luminescence; 100% = TNF-alpha with vehicle only; shares compounds with STAT1 act; activation (% of control), % at 5.7 µM;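 active = activation above the mean of solvent-only control wells plus 3 SD, set per campaign, cut at about 130% in these data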;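 note: TNF-alpha given at a submaximal dose yielding about 80% of full reporter signal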
STAT3 act STAT1c: activates human STAT3, counter-screen to STAT1 activators. U3A cells STAT3-luciferase reporter, IL-6, luminescence; cells lack STAT1; 100 = IL-6 alone, no compound effect. shares compounds with STAT1 act. activation (% of control), % at 5.7 µM. hit rate 46% among 1,200;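 active = activation above the solvent-only control well mean plus 3 SD, set per plate batch, cut at about 110% in these data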;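 note: higher means more STAT3 reporter activation so hits are non-selective activators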
A number is an active result; n = inactive; x = not tested or not shown.

SMILES | APP 5UTR inh | STAT1 act | FLuc stim CS | NF-kB neuron act | APP 5'UTR act | FLuc inhib CS | STAT1 activ conf | NFkB act | STAT3 act STAT1c
O=C(O)c1ccccc1CSc1nc2ccccc2n1Cc1ccccc1C(=O)O | n | n | n | n | n | n | x | x | x
O=c1[nH]c2ccccc2nc1/C=C/c1ccccc1 | n | 161.6 | n | n | n | 60.3 | 188.3 | n | 121.3
Cc1ccc(CC2CC(=O)N(c3nc4ccccc4s3)C2=O)cc1 (stereo not given) | n | n | n | n | n | n | x | x | x
N#CC1CC(c2ccccc2)=NN1c1ccccc1[N+](=O)[O-] (stereo not given) | n | 156 | n | n | n | n | 155 | n | 124
Cc1cc(C(=O)Nc2nc(-c3ccccn3)cs2)ccc1[N+](=O)[O-] | n | n | n | n | n | n | x | x | x
N/C(=N\c1nc2ccccc2o1)NC(=O)c1ccccc1F | n | 151 | n | n | n | n | 162 | n | 119
O=[N+]([O-])c1cc([N+](=O)[O-])c2c(=Nc3ccccc3)n(-c3ccccc3)n(O)c2c1 | n | n | n | n | n | n | x | x | x
Nc1[nH]n2c(=O)cc(-c3ccccc3)nc2c1N=Nc1ccc2c(c1)OCO2 | n | n | n | n | n | n | x | x | x
Cc1ccc(-c2cc3nc(C)cc(NCc4ccco4)n3n2)cc1 | n | 150.7 | n | 4.09 | 136.8 | 68.4 | 171.8 | n | n
CC(=O)Nc1ccc(N=Nc2ccccc2)cc1 | n | 152.2 | n | 5.31 | n | n | 187.5 | n | n
CCOC(=O)N1CCN(CC(O)COc2ccc(C)cc2C(C)(C)C)CC1 (stereo not given) | n | n | n | n | n | n | x | x | x
COc1ccc(C2C(=O)c3ccccc3C2=O)c(OC)c1 | n | n | n | n | n | n | x | x | x
O=C(NNC(=S)NC1CCCCC1)c1ccc2c(c1)OCO2 | n | n | n | n | n | n | x | x | x
Cc1cccc(Nc2nc(-c3ccc4c(c3)OCCO4)cs2)c1 | n | 158.2 | n | n | 161.3 | n | 216.7 | 143.7 | n
CC1=CC=CN2C1=NC(=O)CC2(C)C(=O)N(CC(=O)NC1CCCC1)c1cc(C)cc(C)c1 (stereo not given) | n | n | n | n | n | n | x | x | x
Cc1ccc(NC(=O)CN(C)C(=O)c2ccc(C(F)(F)F)cc2)cc1 | n | n | n | n | n | n | x | x | x
Cc1csc(NC(=O)c2ccc(C)c([N+](=O)[O-])c2)n1 | n | 184 | n | 5.6 | 172 | n | 236 | n | n
O=C(Nc1ccc(N=Nc2ccccc2)cc1)c1ccccc1Cl | n | 180 | n | n | 158 | n | 204 | 153 | 120
CC(=Nc1ccc(C)cc1)c1sc2ccccc2c1O | n | 153.9 | n | 4.79 | 196.8 | 85.2 | 247.9 | n | n
C/C(=N\Nc1ccc(F)cc1F)c1ccc(N2CCOCC2)cc1 | n | n | n | n | n | n | x | x | x
Cc1nn(-c2ccccc2)c(N)c1N=Nc1ccccc1 | n | 176.5 | n | 6.8 | 156.3 | n | 197.9 | 139.8 | 141.2
CCCNC(=O)c1cc(-c2ccc(OC)cc2)on1 | n | 152.5 | n | 6.8 | n | n | 170.5 | 134.2 | n
O=C(/C=C/Nc1cccc(F)c1)c1ccco1 | n | 154.2 | n | 3.86 | n | 75.8 | 192.2 | n | 115.7
O=C(/C=C/c1ccncc1)c1ccc(NC(=O)c2ccccc2F)cc1 | n | n | n | n | n | n | x | x | x
Oc1ccc(-c2csc(-c3ccccc3)n2)cc1O | n | 151.3 | n | 6.34 | n | n | 166.0 | n | n
CCN(CC)CCNC(=O)c1cn(-c2ccccc2)nc1-c1cccs1 | n | n | n | n | n | n | x | x | x
COc1ccc(N/C=C/C(=O)c2ccc3c(c2)OCO3)cc1OC | n | 161.1 | n | n | n | 59.6 | 178.2 | 135.8 | n
Cc1cccc(-n2nnc(C(=O)Nc3ccc(F)cc3)c2N)c1 | n | 168 | n | 5.1 | n | n | 196 | n | n
